In experiment [1] the target is T1, Catechol O-methyltransferase (Rattus norvegicus) (UniProt P22734).
T1 sequence (whole entry): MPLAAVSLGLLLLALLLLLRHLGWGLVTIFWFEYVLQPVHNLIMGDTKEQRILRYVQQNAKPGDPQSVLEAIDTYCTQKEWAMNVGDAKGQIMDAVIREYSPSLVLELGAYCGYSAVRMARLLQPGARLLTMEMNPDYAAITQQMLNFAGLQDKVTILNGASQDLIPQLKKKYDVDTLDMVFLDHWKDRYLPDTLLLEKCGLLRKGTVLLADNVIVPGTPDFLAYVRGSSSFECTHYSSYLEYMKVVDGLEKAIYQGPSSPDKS
As to the kind of experiment: Inhibition of Catechol O-methyltransferase from rat liver at time zero with […] of the enzyme after pre-incubation for 30 min (in presence of DTT).

In experiment [2] the target is T1, Catechol O-methyltransferase (Rattus norvegicus). As to the kind of experiment: Inhibition of Catechol O-methyltransferase from rat liver at time zero with no further inactivation of the enzyme after pre-incubation for 30 min (in absence of DTT).
Experiment [3] has the same target. As to the kind of experiment: Inhibition constant against Catechol O-methyltransferase from rat liver in the absence of dithiothreitol (DTT).
Experiment [4] has the same target. As to the kind of experiment: Inhibition constant against Catechol O-methyltransferase from rat liver in the presence of 4 mM of dithiothreitol (DTT).
The species named for experiment [5] is Rattus norvegicus. As to the kind of experiment: Effect of dialysis on inhibitory potency when COMT is pre-incubated in the absence of dithiothreitol (DTT) (after dialysis (-DTT)). It is filed as functional.
Experiment [6] is filed under the species Rattus norvegicus. As to the kind of experiment: Effect of dialysis on inhibitory potency when COMT is pre-incubated in the absence of dithiothreitol (DTT) (before dialysis). It is filed as functional. In outline: (§1)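 Rat liver COMT (male Sprague-Dawley, partially purified, DTT-reactivated before use) preincubated 30 min at 37 °C in 0.2 M phosphate buffer pH 7.6 with 1 mM inhibitor, with or without 8.0 mM DTT. Activity was then assayed directly or after dialysis against 0.2 M phosphate pH 7.6 containing 8.0 mM DTT. Result expressed as % activity remaining.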

The species named for experiment [7] is Rattus norvegicus. As to the kind of experiment: Effect of dialysis on inhibitory potency when COMT is pre-incubated with dithiothreitol (+DTT) (after dialysis). It is filed as functional. The gist of the method: as §1
The species entered for experiment [8] is Rattus norvegicus. As to the kind of experiment: Effect of dialysis on inhibitory potency when COMT is pre-incubated with dithiothreitol (DTT) (before dialysis). It is filed as functional. In outline: as §1
The species named for experiment [9] is Rattus norvegicus. As to the kind of experiment: Effect of dialysis on inhibitory potency when COMT is pre-incubated in the absence of dithiothreitol (DTT) (after dialysis(+DTT)).

Take `COc1c(O)cc(C(=O)O)cc1S`: the figures for the inhibition in [1] and in experiment [2] were 39% and 91%, respectively. The Kii in [3] stood at 30.2 µM; in experiment [4], 743 µM. Besides, the Kis in experiment [3] was 59.9 µM; in experiment [4] it was 1140 µM. The Activity remaining in the experiment filed under Rattus norvegicus [5] worked out at 1%; in the experiment listed under Rattus norvegicus [6], 7%; in the experiment listed under Rattus norvegicus [7] it was 87%; in the experiment listed under Rattus norvegicus [8] it was 70%; in the experiment listed under Rattus norvegicus [9] it was 76%.

For orientation: inhibition means the percentage by which the read-out fell short of the control.

The values above are taken from ChEMBL document CHEMBL1122025, “Catechol O-methyltransferase. 11. Inactivation by 5-hydroxy-3-mercapto-4-methoxybenzoic acid” (1982).
